Laboratory results from ChEMBL document CHEMBL3588757, “Structure-based design, synthesis and biological testing of piperazine-linked bis-epipodophyllotoxin etoposide analogs” (Bioorg Med Chem, 2015).

Legend:
MDA-MB-468 = assay: Cytotoxicity against human MDA-MB-468 cells by SRB assay; assay type: functional
Procedure, shortened: (§1)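 NCI-60 panel screen; 5-dose testing giving GI50 per cell line, plus a single 10 µM one-dose test. Method details not given beyond the NCI screen.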

A549 = assay: Cytotoxicity against human A549/ATCC cells assessed as cell growth at 0.05 uM by SRB assay; assay type: functional; settings: read-out: Activity
A498 = assay: Cytotoxicity against human A498 cells assessed as cell growth at 50 uM by SRB assay; assay type: functional; settings: read-out: Activity
UACC-257 = assay: Cytotoxicity against human UACC257 cells assessed as cell growth at 5 uM by SRB assay; assay type: functional; settings: read-out: Activity
NCI-H460 [1] = assay: Cytotoxicity against human NCI-H460 cells assessed as cell growth at 5 uM by SRB assay; assay type: functional; settings: read-out: Activity
NCI-H460 [2] = assay: Cytotoxicity against human NCI-H460 cells assessed as cell growth at 0.005 uM by SRB assay; assay type: functional; settings: read-out: Activity
SW-620 [3] = assay: Cytotoxicity against human SW620 cells by SRB assay; assay type: functional; procedure, shortened: as §1
HCC 2998 = assay: Cytotoxicity against human HCC2998 cells assessed as cell growth at 0.005 uM by SRB assay; assay type: functional; settings: read-out: Activity
Procedure, shortened: (§2)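 Measured in the NCI-60 human tumour cell line panel using five-dose testing. Growth was recorded at each dose for each cell line, and a GI50 was derived for each line.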

SK-MEL-5 = assay: Cytotoxicity against human SK-MEL-5 cells assessed as cell growth at 0.005 uM by SRB assay; assay type: functional; settings: read-out: Activity
[4] = biological target: DNA topoisomerase 2-alpha (Homo sapiens) (UniProt P11388); assay: Inhibition of full-length human recombinant topoisomerase 2-alpha mediated relaxation and cleavage of supercoiled pBR322 plasmid DNA to linear DNA by ethidium bromide staining based gel electrophoresis assay
DNA topoisomerase 2-alpha (Homo sapiens), sequence (P11388 whole entry): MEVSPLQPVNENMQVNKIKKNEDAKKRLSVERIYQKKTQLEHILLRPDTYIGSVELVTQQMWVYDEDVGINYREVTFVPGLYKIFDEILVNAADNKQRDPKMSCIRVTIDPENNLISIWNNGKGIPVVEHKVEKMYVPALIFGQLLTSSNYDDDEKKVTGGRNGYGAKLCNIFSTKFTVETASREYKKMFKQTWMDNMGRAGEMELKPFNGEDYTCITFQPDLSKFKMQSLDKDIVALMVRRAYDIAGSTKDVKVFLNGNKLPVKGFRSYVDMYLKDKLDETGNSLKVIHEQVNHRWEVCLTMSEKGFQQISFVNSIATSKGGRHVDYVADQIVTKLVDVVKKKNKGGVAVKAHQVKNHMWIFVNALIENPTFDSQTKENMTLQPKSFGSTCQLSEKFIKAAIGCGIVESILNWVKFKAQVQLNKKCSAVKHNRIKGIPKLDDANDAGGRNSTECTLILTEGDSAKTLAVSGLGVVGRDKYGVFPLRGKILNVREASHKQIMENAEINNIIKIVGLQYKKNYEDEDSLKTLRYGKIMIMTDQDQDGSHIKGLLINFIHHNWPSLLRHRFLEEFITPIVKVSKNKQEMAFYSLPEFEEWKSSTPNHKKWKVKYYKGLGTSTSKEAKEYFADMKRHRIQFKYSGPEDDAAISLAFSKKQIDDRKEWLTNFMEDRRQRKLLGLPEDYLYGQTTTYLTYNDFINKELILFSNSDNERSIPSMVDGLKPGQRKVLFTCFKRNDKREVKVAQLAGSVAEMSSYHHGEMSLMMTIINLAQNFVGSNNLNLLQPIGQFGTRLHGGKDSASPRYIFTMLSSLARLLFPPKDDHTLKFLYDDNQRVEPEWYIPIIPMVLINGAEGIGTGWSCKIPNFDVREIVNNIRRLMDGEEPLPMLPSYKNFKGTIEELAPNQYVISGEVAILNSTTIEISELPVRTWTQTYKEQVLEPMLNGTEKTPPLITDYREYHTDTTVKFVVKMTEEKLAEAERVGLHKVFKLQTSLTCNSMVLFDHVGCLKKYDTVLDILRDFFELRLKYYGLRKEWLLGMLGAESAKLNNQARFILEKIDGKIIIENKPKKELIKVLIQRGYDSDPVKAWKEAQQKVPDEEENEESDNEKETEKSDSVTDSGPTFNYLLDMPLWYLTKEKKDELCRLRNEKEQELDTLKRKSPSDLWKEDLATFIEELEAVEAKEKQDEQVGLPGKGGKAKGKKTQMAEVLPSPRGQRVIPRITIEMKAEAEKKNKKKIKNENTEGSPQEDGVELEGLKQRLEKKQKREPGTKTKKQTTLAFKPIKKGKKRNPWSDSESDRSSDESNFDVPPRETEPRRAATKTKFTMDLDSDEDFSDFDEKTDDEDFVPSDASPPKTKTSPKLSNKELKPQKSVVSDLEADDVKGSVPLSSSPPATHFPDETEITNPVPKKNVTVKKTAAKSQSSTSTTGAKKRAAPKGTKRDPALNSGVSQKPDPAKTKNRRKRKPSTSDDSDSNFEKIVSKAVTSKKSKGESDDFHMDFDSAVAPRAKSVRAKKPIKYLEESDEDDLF
Procedure, shortened: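 Recombinant full-length human topoisomerase IIα with supercoiled pBR322 DNA at 37 °C. Components mixed on ice before drug addition. Complexes trapped with SDS; products run on ethidium bromide gels. Linear DNA identified against a HindIII-linearized marker; repeated on three days.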

ACHN [5] = assay: Cytotoxicity against human ACHN cells assessed as cell growth at 0.005 uM by SRB assay; assay type: functional; settings: read-out: Activity
KM12 = assay: Cytotoxicity against human KM12 cells assessed as cell growth at 5 uM by SRB assay; assay type: functional; settings: read-out: Activity
T47D [6] = assay: Cytotoxicity against human T47D cells assessed as cell growth at 0.05 uM by SRB assay; assay type: functional; settings: read-out: Activity
SF-539 [7] = assay: Cytotoxicity against human SF539 cells assessed as cell growth at 0.005 uM by SRB assay; assay type: functional; settings: read-out: Activity
NCI-H23 = assay: Cytotoxicity against human NCI-H23 cells assessed as cell growth at 5 uM by SRB assay; assay type: functional; settings: read-out: Activity
SR = assay: Cytotoxicity against human SR cells assessed as cell growth at 50 uM by SRB assay; assay type: functional; settings: read-out: Activity
UACC-62 = assay: Cytotoxicity against human UACC62 cells assessed as cell growth at 0.005 uM by SRB assay; assay type: functional; settings: read-out: Activity
LOX IMVI = assay: Cytotoxicity against human LOXIMVI cells assessed as cell growth at 0.05 uM by SRB assay; assay type: functional; settings: read-out: Activity
SF-295 = assay: Cytotoxicity against human SF295 cells assessed as cell growth at 0.5 uM by SRB assay; assay type: functional; settings: read-out: Activity
ACHN [8] = assay: Cytotoxicity against human ACHN cells by SRB assay; assay type: functional
SW-620 [9] = assay: Cytotoxicity against human SW620 cells assessed as cell growth at 0.5 uM by SRB assay; assay type: functional; settings: read-out: Activity
SNB-75 = assay: Cytotoxicity against human SNB75 cells by SRB assay; assay type: functional; procedure, shortened: as §1
NCI-H322M = assay: Cytotoxicity against human NCI-H322M cells assessed as cell growth at 50 uM by SRB assay; assay type: functional; settings: read-out: Activity
SK-MEL-2 = assay: Cytotoxicity against human SK-MEL-2 cells assessed as cell growth at 0.005 uM by SRB assay; assay type: functional; settings: read-out: Activity
PC-3 = assay: Cytotoxicity against human PC3 cells assessed as cell growth at 0.05 uM by SRB assay; assay type: functional; settings: read-out: Activity
UO-31 = assay: Cytotoxicity against human UO31 cells assessed as cell growth at 5 uM by SRB assay; assay type: functional; settings: read-out: Activity
MDA-MB-231 [10] = assay: Cytotoxicity against human MDA-MB-231/ATCC cells assessed as cell growth at 0.5 uM by SRB assay; assay type: functional; settings: read-out: Activity
U-251 = assay: Cytotoxicity against human U251 cells assessed as cell growth at 0.05 uM by SRB assay; assay type: functional; settings: read-out: Activity
OVCAR-8 = assay: Cytotoxicity against human OVCAR8 cells assessed as cell growth at 0.5 uM by SRB assay; assay type: functional; settings: read-out: Activity
TK-10 [11] = assay: Cytotoxicity against human TK10 cells assessed as cell growth at 0.05 uM by SRB assay; assay type: functional; settings: read-out: Activity
SK-MEL-28 = assay: Cytotoxicity against human SK-MEL-28 cells assessed as cell growth at 0.5 uM by SRB assay; assay type: functional; settings: read-out: Activity
HOP-92 [12] = assay: Cytotoxicity against human HOP92 cells by SRB assay; assay type: functional; procedure, shortened: as §2
MDA-MB-231 [13] = assay: Cytotoxicity against human MDA-MB-231/ATCC cells assessed as cell growth at 50 uM by SRB assay; assay type: functional; settings: read-out: Activity
SK-OV-3 = assay: Cytotoxicity against human SKOV3 cells assessed as cell growth at 0.5 uM by SRB assay; assay type: functional; settings: read-out: Activity
OVCAR-3 = assay: Cytotoxicity against human OVCAR3 cells assessed as cell growth at 0.5 uM by SRB assay; assay type: functional; settings: read-out: Activity
TK-10 [14] = assay: Cytotoxicity against human TK10 cells assessed as cell growth at 50 uM by SRB assay; assay type: functional; settings: read-out: Activity
[15] = Cytotoxicity against human NCI-ADR-RES cells assessed as cell growth at 0.005 uM by SRB assay; assay type: functional; settings: read-out: Activity
HOP-92 [16] = assay: Cytotoxicity against human HOP92 cells assessed as cell growth at 0.005 uM by SRB assay; assay type: functional; settings: read-out: Activity; procedure, shortened: as §2
HCT-116 = assay: Cytotoxicity against human HCT116 cells assessed as cell growth at 0.005 uM by SRB assay; assay type: functional; settings: read-out: Activity; procedure, shortened: as §2
SF-539 [17] = assay: Cytotoxicity against human SF539 cells by SRB assay; assay type: functional; procedure, shortened: as §1
T47D [18] = assay: Cytotoxicity against human T47D cells assessed as cell growth at 5 uM by SRB assay; assay type: functional; settings: read-out: Activity
[19] = read-out: LC50 (the source's name)
[20] = read-out: pLC50 (the source's name) (converted)

COc1cc([C@@H]2c3cc4c(cc3[C@@H](NC(=O)CN3CCN(CCCCCCN5CCN(CC(=O)N[C@@H]6c7cc8c(cc7[C@@H](c7cc(OC)c(O)c(OC)c7)[C@H]7C(=O)OC[C@@H]76)OCO8)CC5)CC3)[C@H]3COC(=O)[C@H]23)OCO4)cc(OC)c1O
GI50 (MDA-MB-468; read-out: GI50): 1.72 µM | CC50 (MDA-MB-468; [19]): 50 µM | TGI (MDA-MB-468; read-out: TGI): 12.3 µM | GI50 (MDA-MB-468; read-out: pGI50 (converted)): 1.74 µM | CC50 (MDA-MB-468; [20]): > 50.1 µM | TGI (MDA-MB-468; read-out: pTGI (converted)): 12.3 µM | growth at 0.05 µM (A549): 89% | growth at 50 µM (A498): -10% | growth at 5 µM (UACC-257): 62% | growth at 5 µM (NCI-H460 [1]): 11% | growth at 0.005 µM (NCI-H460 [2]): 100% | GI50 (SW-620 [3]; read-out: GI50): 1.6 µM | CC50 (SW-620 [3]; [19]): > 50 µM | TGI (SW-620 [3]; read-out: TGI): > 50 µM | GI50 (SW-620 [3]; read-out: pGI50 (converted)): 1.58 µM | CC50 (SW-620 [3]; [20]): > 50.1 µM | TGI (SW-620 [3]; read-out: pTGI (converted)): > 50.1 µM | growth at 0.005 µM (HCC 2998): 104% | growth at 0.005 µM (SK-MEL-5): 97% | Effect on topoisomerase 2-alpha DNA cleavage (qualitative) [4]: Dose-dependent effect | growth at 0.005 µM (ACHN [5]): 94% | growth at 5 µM (KM12): 46% | growth at 0.05 µM (T47D [6]): 90% | growth at 0.005 µM (SF-539 [7]): 94% | growth at 5 µM (NCI-H23): 44% | growth at 50 µM (SR): 1% | growth at 0.005 µM (UACC-62): 97% | growth at 0.05 µM (LOX IMVI): 88% | growth at 0.5 µM (SF-295): 94% | GI50 (ACHN [8]; read-out: GI50): 22.3 µM | CC50 (ACHN [8]; [19]): > 50 µM | TGI (ACHN [8]; read-out: TGI): > 50 µM | GI50 (ACHN [8]; read-out: pGI50 (converted)): 22.4 µM | CC50 (ACHN [8]; [20]): > 50.1 µM | TGI (ACHN [8]; read-out: pTGI (converted)): > 50.1 µM | growth at 0.5 µM (SW-620 [9]): 63% | GI50 (SNB-75; read-out: GI50): 0.957 µM | CC50 (SNB-75; [19]): > 50 µM | TGI (SNB-75; read-out: TGI): 12.8 µM | GI50 (SNB-75; read-out: pGI50 (converted)): 0.955 µM | CC50 (SNB-75; [20]): > 50.1 µM | TGI (SNB-75; read-out: pTGI (converted)): 12.9 µM | growth at 50 µM (NCI-H322M): 37% | growth at 0.005 µM (SK-MEL-2): 102% | growth at 0.05 µM (PC-3): 90% | growth at 5 µM (UO-31): 89% | growth at 0.5 µM (MDA-MB-231 [10]): 97% | growth at 0.05 µM (U-251): 101% | growth at 0.5 µM (OVCAR-8): 111% | growth at 0.05 µM (TK-10 [11]): 98% | growth at 0.5 µM (SK-MEL-28): 91% | GI50 (HOP-92 [12]; read-out: GI50): 1.55 µM | CC50 (HOP-92 [12]; [19]): > 50 µM | TGI (HOP-92 [12]; read-out: TGI): > 50 µM | GI50 (HOP-92 [12]; read-out: pGI50 (converted)): 1.55 µM | CC50 (HOP-92 [12]; [20]): > 50.1 µM | TGI (HOP-92 [12]; read-out: pTGI (converted)): > 50.1 µM | growth at 50 µM (MDA-MB-231 [13]): 13% | growth at 0.5 µM (SK-OV-3): 97% | growth at 0.5 µM (OVCAR-3): 103% | growth at 50 µM (TK-10 [14]): 63% | growth at 0.005 µM [15]: 104% | growth at 0.005 µM (HOP-92 [16]): 88% | growth at 0.005 µM (HCT-116): 93% | GI50 (SF-539 [17]; read-out: GI50): 0.898 µM | CC50 (SF-539 [17]; [19]): > 50 µM | TGI (SF-539 [17]; read-out: TGI): 3.57 µM | GI50 (SF-539 [17]; read-out: pGI50 (converted)): 0.891 µM | CC50 (SF-539 [17]; [20]): > 50.1 µM | TGI (SF-539 [17]; read-out: pTGI (converted)): 3.55 µM | growth at 5 µM (T47D [18]): 31%
